# Pf gamet viab – P. falciparum stage V gametocyte viability inhibition; actives 0.065% (n = 150,000); inhibition, % at 10.9 µM; P. falciparum stage V gametocytes, ATP luminescence, 24 h;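 active = inhibition above the mean plus 3 SD of compounds within the control limits, set per campaign, cut at about 38% in these data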;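 note: 0% = DMSO wells and 100% = medium only without gametocytes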
# ROMK primary – modulators of human ROMK potassium channel; Tet-inducible ROMK, thallium flux fluorescence; actives lie on both sides; actives 2% (n = 130,000); AID 1918; B-score at 10 µM; P48048;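 active = signal ratio slope over the read window, or its plate-corrected B-score, at least 3 SD from the plate mean, either direction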;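 note: B-score of the F/F0 ratio slope over 7 to 12 s after thallium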
# Target sequence (P48048 whole entry, looked up): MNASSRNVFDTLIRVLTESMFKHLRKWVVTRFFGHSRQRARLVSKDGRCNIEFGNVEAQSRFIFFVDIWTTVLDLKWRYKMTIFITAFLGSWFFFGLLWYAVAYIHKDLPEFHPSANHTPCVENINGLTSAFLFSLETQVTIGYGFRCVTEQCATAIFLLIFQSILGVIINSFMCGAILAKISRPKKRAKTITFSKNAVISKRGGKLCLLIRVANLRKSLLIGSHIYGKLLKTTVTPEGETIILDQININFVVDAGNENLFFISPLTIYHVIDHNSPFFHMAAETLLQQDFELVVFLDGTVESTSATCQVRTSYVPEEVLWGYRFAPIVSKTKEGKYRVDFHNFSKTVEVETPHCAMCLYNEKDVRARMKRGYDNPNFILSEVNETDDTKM
# Calb biofilm kill – mixtures killing C. albicans biofilm. C. albicans biofilm persisters + clotrimazole, fluorescence viability; primary screen in compound mixtures of four per well. inhibition, % at 7.6 µM. actives 0.02% (n = 120,000). AID 1242;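 active = inhibition above 30.3% in the primary screen of four-compound pools, then above 30% when the compound was retested; inconclusive = passed the primary limit but could not be retested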;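 note: compounds exposed to preformed 24 h biofilms for 48 h; 0% = untreated biofilm control and 100% = clotrimazole plus chlorhexidine kill blank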
#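 Test system: C. albicans biofilms. Buffer or medium: RPMI/MOPS medium, pH 7.0. Timing: 48 h compound exposure at 37 °C. Technique: Alamar Blue fluorescence. Evaluation: percent inhibition of biofilm viability.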
# ROMK hit retest – confirmation of human ROMK potassium channel modulators; shares compounds with ROMK primary; normalized thallium flux (F/F0 slope) at 10 µM; actives 54% (n = 3,000); ROMK thallium flux, fluorescence ratio; stronger effect = lower value;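 active = Flux at 10 µM at least 3 SD below or above vehicle control mean in one or both replicates; inconclusive = no clear call, values can overlap the other calls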
# * hit, by the source's call; ? = inconclusive; . = not tested or not shown. The entries come from a sample that favours hits as a whole.
SMILES,Pf gamet viab,ROMK primary,Calb biofilm kill,ROMK hit retest
CCCCCC[N+](C)(C)CC/C=C1/c2ccccc2Sc2ccc(Cl)cc21,19,.,22,0.045*
COc1ccccc1-c1ccc(/C=C2\C=CC(=O)O2)o1,-29,.,18,0.044*
O=C(Nc1ccc(O)c(-c2nc3ccccc3o2)c1)C1(c2ccc(Br)cc2)CCCC1,10,.,15,0.079
CC1CCC2(CC1)NC(=O)N(Cc1cc(=O)n3ccsc3n1)C2=O (stereo not drawn),.,.,3,.
O=[N+]([O-])c1ccc2c(c1)nc1n2CCCCC1,12,-1.3,12,.
CCOc1c(Cl)cc(C(=O)Nc2ccccc2C(=O)O)cc1Cl,.,-3.6*,.,0.054*
COc1cc(CNCCc2c[nH]c3ccccc23)ccc1OCc1ccccc1F,-9,.,.,.
COc1cc(/C=C2\SC(=S)N(Nc3ncc(C(F)(F)F)cc3Cl)C2=O)ccc1O,.,-3.7*,.,0.064*
O=C(CSc1cccs1)Nc1ccc(Cl)cc1,-9,.,10,.
CC(C)CCNC(=O)NC(=O)COC(=O)C1=COCCO1,-41,0.46,.,0.079
NC1=NC(c2ccc(F)cc2)n2c(nc3ccccc32)N1 (stereo not drawn),.,-2.5,.,.
O=C1[C@H]2[C@@H](c3ccc(F)cc3)N3C(=O)N(c4cccc(F)c4)C(=O)[C@@]3(Cc3ccc(Cl)cc3)[C@H]2C(=O)N1C1CCCCC1,7,.,.,.
O=C(c1cccc2ccccc12)N1CCN(c2ccc([N+](=O)[O-])c(N3CCOCC3)c2)CC1,19,.,18,0.075
CCOC(=O)CNC(=O)C1COc2ccccc2O1 (stereo not drawn),8,2,14,.
C#CCSc1nnnn1-c1ccc(OCC)cc1,-5,.,18,.
CSc1ccccc1NC(=O)C1CCN(S(C)(=O)=O)CC1,-5,.,.,.
CCOc1ccc2[nH]cc(C(=O)NCc3ccccc3)c(=O)c2c1,-16,.,.,.
CCN1/C(=C/c2ccc3cccc(C)c3[n+]2CC)Sc2ccccc21,-17,.,.,.
COC(=O)C1=C(C)N(C)C(C)=C(C(=O)OC)C1c1ccccc1C,-14,-4.4*,.,0.064*
COc1ccc(/C=N/NC(=O)c2cccnc2)cc1CSc1nc2ccccc2s1,19,.,10,0.083
CC(=O)O[C@]1(C(C)=O)CC[C@H]2[C@@H]3C[C@H](C)C4=CC(=O)CC[C@]4(C)[C@H]3CC[C@@]21C,.,-1.8,10,.
CNC(=S)N1CCC(c2nc3ccccc3s2)CC1,20,0.41,2,.
CC1CCC(C(C)C)C(OC(=O)COC(=O)c2ccc(N)cc2)C1 (stereo not drawn),5,.,12,.
CCOC(=O)C1CCN(c2nc3c(C)cccn3c(=O)c2/C=C(\C#N)S(=O)(=O)c2ccccc2)CC1,4,.,5,.
CCCCOc1ccccc1C1C(C(=O)OC)=C(C)N(C)C(C)=C1C(=O)OC,17,.,5,.
SMILES,Pf gamet viab,ROMK primary,Calb biofilm kill,ROMK hit retest
Cc1ccc(S(=O)(=O)/N=C2/NC(=O)/C(=C/c3ccncc3)S2)cc1,-9,-1.5,7,.
Cn1c(SCC(=O)O)nnc1-c1ccc(NC(=O)c2ccc(Cl)c(Cl)c2)cc1,8,-0.35,13,.
CCOC(=O)C(=O)N1c2ccccc2C(N(C(=O)C(=O)OCC)c2ccccc2)CC1C (stereo not drawn),-4,-0.15,18,.
Cc1ccc(C2(CCNCc3ccc(N(C)C)cc3)CCOC(C(C)C)C2)cc1 (stereo not drawn),.,-1,24,.
CCOc1cc(C(=O)Nc2ccc(F)cc2)cc(Br)c1OC,17,.,21,.
CCCn1c(=S)[nH]c2cc(C(=O)N3CCCC(C(=O)OCC)C3)ccc2c1=O (stereo not drawn),-19,-3.2*,.,0.06*
Cc1nc2ncccn2c1-c1csc(Nc2ccc(N(C)C)cc2)n1,.,7.2*,15,0.093
O=C(Nc1ccc(Cl)c(C(F)(F)F)c1)NC1CC2CCCC(C1)N2C1CC1 (stereo not drawn),1,.,.,.
COC(=O)CCSCC(=O)Nc1ccc(C)c(S(=O)(=O)N2CCCCC2)c1,22,.,21,.
CCn1cc(C(=O)OCC(=O)N(C)Cc2ccccc2)c(=O)c2ccc(C)nc21,.,2.9*,15,0.078
CC(=O)c1ccc(N2CCN(C(=O)COc3ccc(F)cc3)CC2)c(F)c1,.,-2.8*,.,0.061*
COc1cc(/C=N/N=C(N)N)ccc1OCc1ccc(Cl)cc1,-9,-1.2,17,.
N#CC(C#N)=C1C=CC=CN1/C(=C\c1ccco1)C(=O)c1ccc(-c2ccccc2)cc1,11,.,7,.
O=S(=O)(c1ccc2oc(=S)[nH]c2c1)N1CCCCC1,-13,.,9,.
Cc1cc(C(=O)COC(=O)Cc2n[nH]c(=O)c3ccccc23)c(C)n1-c1ccc2c(c1)OCO2,-58,.,17,.
CCN(CC)CCC(c1ccc2c(c1)OCO2)c1c(O)cc(OC)cc1OC (stereo not drawn),.,.,13,.
CN(C)C(=O)C1C2NC(=S)N(c3ccccc3)C1(C)Oc1ccccc12 (stereo not drawn),-6,0.86,13,.
CN(C(=O)CO/N=C/c1ccc(OC(F)F)cc1)C1CCS(=O)(=O)C1 (stereo not drawn),-12,-10*,17,0.073
Cc1ccc(CCN2C(=O)CCC2(C)C(=O)NC2CCCC2)cc1 (stereo not drawn),.,1,-1,0.072
Cc1ccc(C)c(Nc2nc3nonc3nc2N2CCOCC2)c1,.,-3.5*,.,?
Nc1nonc1C(=O)NCCNCc1ccccc1OCc1ccc(F)cc1,.,.,.,0.062*
CCCS(=O)(=O)N1CCC(C(=O)NCCCN2CCC(Cc3ccccc3)CC2)CC1,.,-4.3*,.,0.077
C=CC[n+]1c(/C=C2\C=Cc3cc(C)ccc3N2CC)ccc2ccccc21,16,-3.4*,26,0.053*
CCN1/C(=C/c2ccc3cc(C)cc(C)c3[n+]2CC)Sc2cc(C)ccc21,0,-5.2*,12,0.045*
c1nnc(NC2=NCCCCC2)s1,.,-0.48,.,.
SMILES,Pf gamet viab,ROMK primary,Calb biofilm kill,ROMK hit retest
CC1CCC(C(C)C)C(OC(=O)Cn2c(-c3ccc(Cl)cc3)[n+](C)c3ccccc32)C1 (stereo not drawn),-5,-8*,16,0.043*
CCOC(=O)Nc1ccc2c(c1)N(C(=O)CN1CCN(C)CC1)c1ccccc1S2,6,.,.,.
CN(C)CCN1C(=O)C(O)=C(C(=O)c2ccco2)C1c1ccccc1F (stereo not drawn),21,.,.,0.076
COCc1cc(C)nc(SCC(=O)Nc2ccc(C)c(C)c2)c1C#N,.,0.67,.,.
O=C(CSc1nncn1-c1ccccc1)NC1CCCCC1,.,-0.38,16,.
CCC(=O)NC1OC(CO)C(O)C(O)C1O (stereo not drawn),15,-2.4*,13,0.073
ClCc1csc(-c2ccccc2Cl)n1,-13,0.026,17,.
COc1ccc2sc(-c3ccc(N(C)C)cc3)c(C#Cc3cncn3C)c2c1,11,.,.,.
COc1ccccc1N(C(=O)CNS(=O)(=O)c1ccccc1)C(C(=O)NCc1ccco1)C(C)C (stereo not drawn),13,.,.,.
CC(=O)Nc1ccc(C(F)(F)F)cc1Cl,7,.,14,.
O=C(c1ccc(-c2cc(Cl)ccc2Cl)o1)N1CCOCC1,-2,-3.5*,6,0.063*
NC(=O)C(=CNc1nc(-c2ccc(Cl)c(Cl)c2)cs1)C(N)=O,.,.,-3,.
O=C(NCc1ccccc1)c1onc(CSc2ccccc2)c1C(=O)NCC1CC1,-8,.,11,0.073
CC1=NN(C(=O)c2ccccc2Cl)C(O)(c2cccnc2)C1 (stereo not drawn),4,0.25,9,?
C=CCOC(=O)C1=C(C)OC(N)=C(C#N)C1c1c(C)nn(-c2ccccc2)c1Cl (stereo not drawn),8,-4*,.,0.059*
Cc1cc(C)c(NC(=O)CN)c(C)c1,2,-0.093,-1,.
C=CCn1c(SC(C)CC)nc(O)cc1=O (stereo not drawn),.,0.65,.,.
COc1ccc(C(=O)OCCNC(=O)c2c(Cl)nc3ccccn23)cc1,.,.,.,0.059*
